Test results reported in ChEMBL document CHEMBL1137307, “Further studies on imidazo[4,5-b]pyridine AT1 angiotensin II receptor antagonists. Effects of the transformation of the 4-phenylquinoline backbone into 4-phenylisoquinolinone or 1-phenylindene scaffolds” (J Med Chem, 2006).

Experiments:
[1] = Terminal half life in Sprague-Dawley rat at 3 mg/kg, iv; format: ADME, organism-based; set-up: dose 3 mg/kg, route intravenous; details: in vivo, read-out: beta t1/2 (converted)
Outline: (§1)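 Fasted Sprague-Dawley rats, 250-300 g, dosed orally or by tail-vein injection. Blood sampled at selected times and plasma analysed by HPLC. t1/2 (terminal), AUC, observed Cmax and tmax calculated from plasma concentration-time data.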

[2] = AUC in Sprague-Dawley rat at 3 mg/kg, iv; format: ADME, organism-based; set-up: dose 3 mg/kg, route intravenous; details: plasma; outline: as §1
[3] = target: T1, Angiotensin II receptor (AT-1) type-1 (Rattus norvegicus, UniProt P29089+P25095); test: Displacement of [125I]Sar1,Ile8-Ang2 from AT1 receptor in rat hepatic membrane; format: cell membranes, Liver
T1 sequence (P29089 whole entry): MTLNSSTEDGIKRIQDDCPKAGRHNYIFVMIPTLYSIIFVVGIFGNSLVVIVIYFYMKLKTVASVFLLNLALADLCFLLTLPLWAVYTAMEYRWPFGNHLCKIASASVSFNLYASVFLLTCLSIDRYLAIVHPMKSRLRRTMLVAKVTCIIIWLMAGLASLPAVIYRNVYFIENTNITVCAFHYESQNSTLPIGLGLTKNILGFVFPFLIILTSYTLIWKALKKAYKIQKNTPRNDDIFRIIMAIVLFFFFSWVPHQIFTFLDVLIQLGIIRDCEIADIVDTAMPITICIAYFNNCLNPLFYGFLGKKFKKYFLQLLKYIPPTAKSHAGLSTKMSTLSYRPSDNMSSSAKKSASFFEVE
T1 sequence (P25095 whole entry): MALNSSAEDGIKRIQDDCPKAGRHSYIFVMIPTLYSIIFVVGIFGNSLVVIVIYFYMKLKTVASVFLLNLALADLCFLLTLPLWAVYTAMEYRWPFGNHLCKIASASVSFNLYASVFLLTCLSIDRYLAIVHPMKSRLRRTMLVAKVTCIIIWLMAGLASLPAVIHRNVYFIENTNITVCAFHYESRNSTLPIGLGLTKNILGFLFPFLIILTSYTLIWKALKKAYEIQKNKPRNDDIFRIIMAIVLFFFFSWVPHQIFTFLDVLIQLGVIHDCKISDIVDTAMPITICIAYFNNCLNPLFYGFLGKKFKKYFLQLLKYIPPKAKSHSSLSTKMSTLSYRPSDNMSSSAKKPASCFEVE
Outline: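 Rat liver membranes from male Wistar rats, prepared by differential centrifugation (750g, then 50 000g), 25 µg protein per well in 50 mM Tris-HCl, 100 mM NaCl, 10 mM MgCl₂, 1 mM EDTA, bacitracin, PMSF, 0.1% BSA, pH 7.4. Nonspecific binding defined with 1 µM Ang II. Filtration read-out. IC50 given as mean ± SEM of three determinations.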

[4] = Terminal half life in Sprague-Dawley rat at 30 mg/kg, po; format: ADME, organism-based; set-up: dose 30 mg/kg, route oral; details: in vivo, read-out: beta t1/2 (converted); outline: as §1
[5] = target: T2, Type-1 angiotensin II receptor (Oryctolagus cuniculus, UniProt P34976); test: Antagonist activity against AT1 receptor assessed as inhibition of Ang2-induced rabbit aortic strip contraction; format: functional
T2 sequence (P34976 whole entry): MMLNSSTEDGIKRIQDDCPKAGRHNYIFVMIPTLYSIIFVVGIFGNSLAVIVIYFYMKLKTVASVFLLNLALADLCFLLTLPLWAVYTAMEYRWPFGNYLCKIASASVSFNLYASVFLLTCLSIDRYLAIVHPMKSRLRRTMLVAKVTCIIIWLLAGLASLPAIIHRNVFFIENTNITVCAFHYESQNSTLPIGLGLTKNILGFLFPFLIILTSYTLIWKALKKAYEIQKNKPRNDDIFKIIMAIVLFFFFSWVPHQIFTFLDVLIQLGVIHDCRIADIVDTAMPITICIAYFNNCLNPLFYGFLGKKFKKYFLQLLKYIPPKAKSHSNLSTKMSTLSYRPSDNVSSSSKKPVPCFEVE
Outline: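 Rabbit aortic strips equilibrated 1 h, washed every 10 min. An Ang II cumulative curve was run, then 30 min washout. Antagonist or vehicle applied for 60 min before a submaximal (70-80%) Ang II challenge, 5 nM in controls. One antagonist concentration per tissue. Response read as % inhibition of contraction; IC50 derived from the regression line.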

[6] = Tmax in Sprague-Dawley rat at 30 mg/kg, po; format: ADME, organism-based; set-up: dose 30 mg/kg, route oral; details: in vivo; outline: as §1
[7] = Apparent permeability from apical to basolateral side of Caco-2 cell; format: ADME, cell-based; details: human
Outline: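 Caco-2 cells grown in DMEM with 10% FBS on polycarbonate supports, 15-21 days at 37 °C. Compound dosed apically at 10-100 µM final in HBSS with 1% DMSO, at 37 °C, apical-to-basolateral direction. Monolayer integrity checked by [¹⁴C]mannitol permeability. Transported compound measured by HPLC-MS; Papp calculated by equation.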

[8] = AUC in Sprague-Dawley rat at 30 mg/kg, po; format: ADME, organism-based; set-up: dose 30 mg/kg, route oral; details: plasma
Outline: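 Fasted Sprague-Dawley rats (250-300 g) given compound orally; blood sampled at selected times after dosing, plasma analysed by HPLC, and area under the plasma concentration-time curve calculated.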

[9] = Oral bioavailability in Sprague-Dawley rat at 30 mg/kg, po; format: ADME, organism-based; details: in vivo; outline: as §1
[10] = Cmax in Sprague-Dawley rat at 30 mg/kg, po; format: ADME, organism-based; set-up: dose 30 mg/kg, route oral; details: in vivo; outline: as §1
[11] = Oral bioavailability in Sprague-Dawley rat at 10 mg/kg, po; details: in vivo

Q: For CCCc1nc2c(C)cc(C)nc2n1Cc1ccc(-c2c(C(=O)O)c(Cl)nc3ccccc23)cc1, which half-life [1] is on record?
A: 18 min

Q: And the AUC [2]?
A: 340 ng·h/mL

Q: And the IC50 [3]?
A: 7.7 nM

Q: With CCCc1nc2c(C)cc(C)nc2n1Cc1ccc(C2=C(C(=O)NS(=O)(=O)c3ccccc3)C(=O)c3ccccc32)cc1 as the molecule, how does the IC50 [3] read?
A: 131 nM

Q: Which results are given for CCc1nc2c(C)cc(C)nc2n1Cc1ccc(-c2c(-c3nn[nH]n3)cnc3ccccc23)cc1?
A: half-life [4]: 60 min; IC50 [5]: 8.9 nM; Tmax [6]: 30 min; Papp A→B [7]: 0.1 ×10⁻⁶ cm/s; AUC [8]: 4400 ng·h/mL; half-life [1]: 40.8 min; AUC [2]: 890 ng·h/mL; bioavailability [9]: 49%; IC50 [3]: 6.9 nM; Cmax [10]: 4200 ng/mL

Q: With CCCc1nc2c(C)cc(C)nc2n1Cc1ccc(-c2c(C(=O)O)c(N)nc3ccccc23)cc1 as the molecule, how does the IC50 [5] read?
A: 3.3 nM

Q: And the half-life [1]?
A: 16.8 min

Q: And the AUC [2]?
A: 520 ng·h/mL

Q: What about the IC50 [3] of the same molecule?
A: 4.2 nM

Q: With CCCc1nc2c(C)cc(C)nc2n1Cc1ccc(-c2c(C(=O)O)c(C)nc3ccccc23)cc1 as the molecule, how does the IC50 [5] read?
A: 13 nM

Q: What about the half-life [1] of the same molecule?
A: 19.8 min

Q: What about the AUC [2] of the same molecule?
A: 500 ng·h/mL

Q: And the IC50 [3]?
A: 9 nM

Q: With CCc1nc2c(C)cc(C)nc2n1Cc1ccc(C2=C(C(=O)O)C(=O)c3ccccc32)cc1 as the molecule, how does the IC50 [3] read?
A: 53 nM

Q: With CCCc1nc2c(C)cc(C)nc2n1Cc1ccc(-c2c(C(=O)O)n(C)c(=O)c3ccccc23)cc1 as the molecule, how does the IC50 [3] read?
A: 5.7 nM

Q: Which IC50 [3] does the source give for C=C1C(C(=O)O)=C(c2ccc(Cn3c(CCC)nc4c(C)cc(C)nc43)cc2)c2ccccc21 here?
A: 60 nM

Q: Which IC50 [3] does the source give for CCCc1nc2c(C)cc(C)nc2n1Cc1ccc(C2(C(C(=O)O)C(=O)O)CC(=O)c3ccccc32)cc1 (configuration not stated) here?
A: 55 nM

Q: With CCCc1nc2c(C)cc(C)nc2n1Cc1ccc(C2=C(C(=O)NS(C)(=O)=O)C(=O)c3ccccc32)cc1 as the molecule, how does the IC50 [3] read?
A: 54 nM

Q: For CCCc1nc2c(C)cc(C)nc2n1Cc1ccc(C2(CC(=O)O)CC(=O)c3ccccc32)cc1 (configuration not stated), which IC50 [3] is on record?
A: 139 nM

Q: With CCCCc1nc(Cl)c(CO)n1Cc1ccc(-c2ccccc2-c2nn[nH]n2)cc1 [LOSARTAN] as the molecule, how does the half-life [4] read?
A: 180 min

Q: And the Tmax [6]?
A: 30 min

Q: And the Papp A→B [7]?
A: 1.15 ×10⁻⁶ cm/s

Q: What about the AUC [8] of the same molecule?
A: 74800 ng·h/mL

Q: And the half-life [1]?
A: 282 min

Q: What about the AUC [2] of the same molecule?
A: 12400 ng·h/mL

Q: And the bioavailability [9]?
A: 60%

Q: And the Cmax [10]?
A: 27500 ng/mL

Q: With CCCc1nc2c(C)cc(C)nc2n1Cc1ccc(C2=C(C(=O)O)C(C)c3ccccc32)cc1 (configuration not stated) as the molecule, how does the IC50 [3] read?
A: 99 nM

Q: With CCCc1nc2c(C)cc(C)nc2n1Cc1ccc(-c2c(-c3nn[nH]n3)n(C)c(=O)c3ccccc23)cc1 as the molecule, how does the IC50 [3] read?
A: > 300 nM

Q: For CCCc1nc2c(C)cc(C)nc2n1Cc1ccc(C2=C(C(=O)O)C(O)(CC)c3ccccc32)cc1 (configuration not stated), which IC50 [3] is on record?
A: 15 nM

Q: With CCCc1nc2c(C)cc(C)nc2n1Cc1ccc(C2=C(C(=O)O)C(C)(O)c3ccccc32)cc1 (configuration not stated) as the molecule, how does the IC50 [5] read?
A: 33 nM

Q: And the IC50 [3]?
A: 11 nM

Q: Which Papp A→B [7] does the source give for CCCCc1nc2c(C)cc(C)nc2n1Cc1ccc(-c2c(C(=O)O)n(C)c(=O)c3ccccc23)cc1 here?
A: 0.01 ×10⁻⁶ cm/s

Q: And the IC50 [3]?
A: 6.2 nM

Q: What does the source list for CCc1nc2c(C)cc(C)nc2n1Cc1ccc(-c2c(C(=O)O)n(C)c(=O)c3ccccc23)cc1?
A: bioavailability [11]: 0%; IC50 [5]: 4.6 nM; Papp A→B [7]: 0.03 ×10⁻⁶ cm/s; half-life [1]: 13.2 min; AUC [2]: 630 ng·h/mL; IC50 [3]: 5.2 nM

Q: For CCCc1nc2c(C)cc(C)nc2n1Cc1ccc(C2C(C(=O)O)=C(C)c3ccccc32)cc1 (configuration not stated), which IC50 [3] is on record?
A: 47 nM

Q: For CCc1nc2c(C)cc(C)nc2n1Cc1ccc(-c2c(-c3nn[nH]n3)n(C)c(=O)c3ccccc23)cc1, which IC50 [3] is on record?
A: > 300 nM

Q: With CCCCc1nc2c(C)cc(C)nc2n1Cc1ccc(-c2c(-c3nn[nH]n3)n(C)c(=O)c3ccccc23)cc1 as the molecule, how does the IC50 [3] read?
A: > 300 nM
